Tests used:
Format in all cases: functional
Parameters in all cases: scale not given: the % may be the effect or the level left
[1] = tested on: UACC-62; test: Antitumor activity against human UACC-62 cells assessed as reduction of cell growth at 10 uM after 48 hrs by SRB assay
Summary of the method: (§1)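 NCI-60 one-dose primary screen at 10^-5 M final. Cells grown in RPMI 1640 with 5% FBS and 2 mM L-glutamine, plated at 5000–40,000 cells/well and preincubated 24 h at 37 °C, 5% CO2. Drug stocks in DMSO, diluted in medium with gentamicin. Exposure 48 h, then fixed in situ with TCA (10% final) for 60 min at 4 °C. Stained with 0.4% SRB in 1% acetic acid, bound dye solubilized in 10 mM trizma base, absorbance read at 515 nm. Reported as mean growth percent; negative values indicate cell kill.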

[2] = tested on: UACC-257; test: Antitumor activity against human UACC-257 cells assessed as reduction of cell growth at 10 uM after 48 hrs by SRB assay; summary of the method: as §1
[3] = tested on: SK-MEL-5; test: Antitumor activity against human SK-MEL-5 cells assessed as reduction of cell growth at 10 uM after 48 hrs by SRB assay
Summary of the method: (§2)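 NCI 60-cell-line primary screen, single dose 10^-5 M (final). Cells grown in RPMI 1640 with 5% FBS and 2 mM L-glutamine, seeded at 5000–40,000 cells/well and preincubated 24 h at 37 °C, 5% CO2. Compound is dissolved in DMSO, diluted in medium with gentamicin, and exposed 48 h. Cells are fixed with 10% TCA (final) and stained with 0.4% SRB; absorbance is read at 515 nm. Readout is growth percentage.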

[4] = tested on: SK-MEL-28; test: Antitumor activity against human SK-MEL-28 cells assessed as reduction of cell growth at 10 uM after 48 hrs by SRB assay; summary of the method: as §2
[5] = tested on: SK-MEL-2; test: Antitumor activity against human SK-MEL-2 cells assessed as reduction of cell growth at 10 uM after 48 hrs by SRB assay; summary of the method: as §2
[6] = tested on: LOX IMVI; test: Antitumor activity against human LOXIMVI cells assessed as reduction of cell growth at 10 uM after 48 hrs by SRB assay; summary of the method: as §2
[7] = tested on: SN12C; test: Antitumor activity against human SN12C cells assessed as reduction of cell growth at 10 uM after 48 hrs by SRB assay; summary of the method: as §2
[8] = tested on: RXF 393; test: Antitumor activity against human RXF 393 cells assessed as reduction of cell growth at 10 uM after 48 hrs by SRB assay; summary of the method: as §2
[9] = tested on: CAKI-1; test: Antitumor activity against human Caki-1 cells assessed as reduction of cell growth at 10 uM after 48 hrs by SRB assay; summary of the method: as §2
[10] = tested on: ACHN; test: Antitumor activity against human ACHN cells assessed as reduction of cell growth at 10 uM after 48 hrs by SRB assay; summary of the method: as §2
[11] = tested on: A498; test: Antitumor activity against human A-498 cells assessed as reduction of cell growth at 10 uM after 48 hrs by SRB assay; summary of the method: as §2
[12] = tested on: SR; test: Antitumor activity against human SR cells assessed as reduction of cell growth at 10 uM after 48 hrs by SRB assay; summary of the method: as §1
[13] = tested on: MOLT-4; test: Antitumor activity against human MOLT-4 cells assessed as reduction of cell growth at 10 uM after 48 hrs by SRB assay; summary of the method: as §2
[14] = tested on: K562; test: Antitumor activity against human K-562 cells assessed as reduction of cell growth at 10 uM after 48 hrs by SRB assay; summary of the method: as §2
[15] = tested on: HL-60(TB); test: Antitumor activity against human HL-60(TB) cells assessed as reduction of cell growth at 10 uM after 48 hrs by SRB assay; summary of the method: as §2
[16] = tested on: SK-OV-3; test: Antitumor activity against human SKOV3 cells assessed as reduction of cell growth at 10 uM after 48 hrs by SRB assay; summary of the method: as §2
[17] = tested on: OVCAR-3; test: Antitumor activity against human OVCAR-3 cells assessed as reduction of cell growth at 10 uM after 48 hrs by SRB assay; summary of the method: as §2
[18] = tested on: IGROV-1; test: Antitumor activity against human IGROV1 cells assessed as reduction of cell growth at 10 uM after 48 hrs by SRB assay; summary of the method: as §2
[19] = tested on: T47D; test: Antitumor activity against human T47D cells assessed as reduction of cell growth at 10 uM after 48 hrs by SRB assay; summary of the method: as §1
[20] = tested on: MDA-MB-435; test: Antitumor activity against human MDA-MB-435 cells assessed as reduction of cell growth at 10 uM after 48 hrs by SRB assay; summary of the method: as §2
[21] = tested on: MDA-MB-231; test: Antitumor activity against human MDA-MB-231/ATCC cells assessed as reduction of cell growth at 10 uM after 48 hrs by SRB assay; summary of the method: as §2
[22] = tested on: MCF7; test: Antitumor activity against human MCF7 cells assessed as reduction of cell growth at 10 uM after 48 hrs by SRB assay; summary of the method: as §2
[23] = Antitumor activity against human Hs 578T cells assessed as reduction of cell growth at 10 uM after 48 hrs by SRB assay; summary of the method: as §2
[24] = tested on: BT-549; test: Antitumor activity against human BT-549 cells assessed as reduction of cell growth at 10 uM after 48 hrs by SRB assay; summary of the method: as §2
[25] = tested on: SW-620; test: Antitumor activity against human SW620 cells assessed as reduction of cell growth at 10 uM after 48 hrs by SRB assay; summary of the method: as §1
[26] = tested on: HT-29; test: Antitumor activity against human HT-29 cells assessed as reduction of cell growth at 10 uM after 48 hrs by SRB assay; summary of the method: as §2
[27] = Antitumor activity against human HCT 116 cells assessed as reduction of cell growth at 10 uM after 48 hrs by SRB assay; summary of the method: as §2
[28] = tested on: COLO 205; test: Antitumor activity against human COLO205 cells assessed as reduction of cell growth at 10 uM after 48 hrs by SRB assay; summary of the method: as §2
[29] = tested on: NCI-H522; test: Antitumor activity against human NCI-H522 cells assessed as reduction of cell growth at 10 uM after 48 hrs by SRB assay; summary of the method: as §2
[30] = tested on: NCI-H460; test: Antitumor activity against human NCI-H460 cells assessed as reduction of cell growth at 10 uM after 48 hrs by SRB assay; summary of the method: as §2
[31] = tested on: NCI-H322M; test: Antitumor activity against human NCI-H322M cells assessed as reduction of cell growth at 10 uM after 48 hrs by SRB assay; summary of the method: as §2
[32] = tested on: NCI-H23; test: Antitumor activity against human NCI-H23 cells assessed as reduction of cell growth at 10 uM after 48 hrs by SRB assay; summary of the method: as §2
[33] = tested on: HOP-62; test: Antitumor activity against human HOP-62 cells assessed as reduction of cell growth at 10 uM after 48 hrs by SRB assay; summary of the method: as §2
[34] = tested on: SF-539; test: Antitumor activity against human SF-539 cells assessed as reduction of cell growth at 10 uM after 48 hrs by SRB assay; summary of the method: as §2
[35] = tested on: SNB-19; test: Antitumor activity against human SNB-19 cells assessed as reduction of cell growth at 10 uM after 48 hrs by SRB assay; summary of the method: as §2
[36] = tested on: SNB-75; test: Antitumor activity against human SNB75 cells assessed as reduction of cell growth at 10 uM after 48 hrs by SRB assay; summary of the method: as §2
[37] = tested on: U-251; test: Antitumor activity against human U251 cells assessed as reduction of cell growth at 10 uM after 48 hrs by SRB assay; summary of the method: as §1

Structure (SMILES) | Activity [1] | Activity [2] | Activity [3] | Activity [4] | Activity [5] | Activity [6] | Activity [7] | Activity [8] | Activity [9] | Activity [10] | Activity [11] | Activity [13] | Activity [14] | Activity [15] | Activity [16] | Activity [17] | Activity [18] | Activity [19] | Activity [20] | Activity [21] | other results
CCOC1=C2CC[C@@H]3[C@H](CC[C@]4(C)C(=O)CC[C@@H]34)[C@@]2(C)CCC1=O | 90.78% | 117.1% | 99.39% | 135.2% | 94.48% | 100.3% | 110.6% | 117.9% | 115.2% | 105.1% | 105.6% | 98.59% | 94.09% | 112.2% | 111.3% | 128.63% | 85.75% | 117.94% | 104.79% | 106.73% | Activity [12]: 104.9%; Activity [22]: 108.56%; Activity [23]: 118.13%; Activity [24]: 93.87%; Activity [25]: 120.57%; Activity [26]: 98.16%; Activity [27]: 103.2%; Activity [28]: 132.65%; Activity [29]: 91%; Activity [30]: 83.36%; Activity [31]: 95.97%; Activity [32]: 101.11%; Activity [33]: 103.52%; Activity [34]: 111.3%; Activity [35]: 112.3%; Activity [36]: 79.71%
C[C@]12CC[C@H]3[C@@H](CCC4=CC(=O)CC[C@@]43CF)[C@@H]1CCC2=O | 114.6% | 97.04% | 108.7% | 116.5% | 97.19% | 96.65% | 113.5% | 67.71% | 111% | 119.9% | 111.1% | 106.1% | 93.48% | 112.8% | 120.5% | 119.07% | 62.42% | 39.44% | 100.91% | 117.71% | Activity [12]: 118.7%; Activity [22]: 130.43%; Activity [23]: 127.96%; Activity [24]: 97.23%; Activity [25]: 125.89%; Activity [26]: 116.4%; Activity [27]: 110.19%; Activity [28]: 134.97%; Activity [29]: 87.35%; Activity [30]: 108.88%; Activity [31]: 101.55%; Activity [32]: 106.48%; Activity [33]: 123.96%; Activity [34]: 105.8%; Activity [35]: 109.3%; Activity [36]: 90.07%; Activity [37]: 111.4%
C[C@]12CCC(=O)C(N)=C1C=C[C@@H]1[C@@H]2CC[C@]2(C)C(=O)CC[C@@H]12.Cl | 81.02% | 86.69% | 69.71% | 103.4% | 74.41% | 60.57% | 88.53% | 95.21% | 84.08% | 88.16% | 99.19% | 57.2% | -26.94% | 52.53% | 120.27% | 64.57% | 49.46% | 73.66% | 112.52% | 100.87% | Activity [22]: -15.97%; Activity [23]: 112.26%; Activity [24]: 82.63%; Activity [25]: 15.36%; Activity [26]: 51.17%; Activity [27]: 6.15%; Activity [28]: 121.26%; Activity [29]: 76.59%; Activity [30]: 83.77%; Activity [31]: 88.38%; Activity [32]: 74.07%; Activity [33]: 111.88%; Activity [34]: 82.75%; Activity [35]: 102.8%; Activity [36]: 94.19%; Activity [37]: 54.19%
C[C@]12CCC(=O)C(Oc3ccccc3)=C1CC[C@@H]1[C@@H]2CC[C@]2(C)C(=O)CC[C@@H]12 | 87.46% | 108.45% | 94.23% | 119.81% | 82.37% | 101.44% | 90.07% | 107.93% | 112.48% | 105.72% | 103% | 105.63% | 86.08% | 105.95% | 117.4% | 121.39% | 55.73% | 116.7% | 113.61% | 109.86% | Activity [12]: 66.91%; Activity [22]: 103.22%; Activity [23]: 103.5%; Activity [24]: 110.1%; Activity [25]: 120.45%; Activity [26]: 100.27%; Activity [27]: 99.87%; Activity [28]: 115.44%; Activity [29]: 87.31%; Activity [30]: 77.42%; Activity [31]: 106.72%; Activity [32]: 97.57%; Activity [33]: 106.47%; Activity [34]: 106.75%; Activity [35]: 114.92%; Activity [36]: 91.11%; Activity [37]: 91.35%

Reference: ChEMBL document CHEMBL1142454, “Synthesis and evaluation of novel 4-amino-4,6-androstadiene-3,17-dione: an analog of formestane” (2008)
